Test results published in PubChem BioAssay AID617 (SRMLSC, 2007).

System: E. coli BW25113 ΔtolC growth inhibition, OD615
Experiment: E. coli ΔtolC antibacterial growth inhibition – strain BW25113 ΔtolC::kan, dose response (AID 617)
In short: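 Test system: E. coli BW25113 ΔtolC::kan bacteria / Buffer or medium: kanamycin-containing LB broth, 50 µg/mL / Compound: serial dilution series of compound / Incubation: bacterial growth with compound for 20 h, 37 °C / Measured by: OD615 / Read-out basis: growth-inhibition IC50 from four-parameter logistic curve, bounds set to 0% and 100%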

| SMILES | IC50 |
| --- | --- |
| COc1cccc2sc(Nc3nc(-c4ccccn4)cs3)nc12 | 1.79 µM |
| CCOC(=O)c1sc2nc(CC(=O)OC)nc(N3CCN(c4ccccn4)CC3)c2c1C | 25.1 µM |
| CCC(=Nc1ccc(OC)cc1OC)c1c(O)n(C2CCCCC2)c(=O)[nH]c1=O | 4.85 µM |
| CCOC(=O)c1cc2oc(C)cc2n1CC(=O)OC1CCCCC1 | 17.6 µM |
| Cc1cc(C(=O)OCc2nc3ccccc3s2)c(C)o1 | 32.6 µM |
| CC(C)Sc1nc(NCc2ccco2)c2c3c(sc2n1)COC(C)(C)C3 | 20.6 µM |
| Cc1ccc(S(=O)(=O)Nc2cccc(-c3cn4ccsc4n3)c2)cc1 | 15.5 µM |
| O=C(OC1CCc2ccccc2C1=O)c1ccccc1O (configuration not stated) | 27.7 µM |
| Cc1cccc(-c2noc(CN(C(=O)c3ccc(Br)o3)C(C)C)n2)c1 | 11.8 µM |
| Clc1ccc(OCCn2ccnc2)c2ccccc12 | 5.58 µM |
| Cc1nc2ncnn2c(N2CCN(C(c3ccccc3)c3ccccc3)CC2)c1C | 6.96 µM |
| c1ccc(-c2oc3ncnc(NCCN4CCOCC4)c3c2-c2ccccc2)cc1 | 11.8 µM |
| CC1CCCN(c2ccc(C(=O)NCCc3ccccc3)cn2)C1 (configuration not stated) | 49.4 µM |
| C=C(C)C1CCC(C)=C1COC(=O)Nc1ccccc1 (configuration not stated) | 12.2 µM |
| Cc1ccc(-c2csc3ncnc(Sc4nnc(CN5CCCCCC5=O)o4)c23)cc1 | 21.6 µM |
| O=S1(=O)Nc2c(ccc3cccnc23)-c2ccccc21 | 1.31 µM |
| O=c1[nH]c2ccc(S(=O)(=O)N3CCN(c4ccccc4F)CC3)cc2s1 | 57 µM |
| O=C(Nc1nc(-c2cccs2)cs1)c1ccc(Cl)s1 | 26.3 µM |
| COc1ccccc1-c1nnc(NC(=O)c2ccc(S(=O)(=O)N(C)C)cc2)o1 | 3.77 µM |
| Cc1ccc(Nc2nc(CSc3nnnn3-c3ccccc3)cs2)cc1 | 11.5 µM |
| COc1ccc(NS(=O)(=O)c2ccc3c(c2)Cc2ccccc2-3)cn1 | 10.7 µM |
| O=C(Nc1ncc(Br)s1)C(Cc1ccccc1)n1cccc1 (configuration not stated) | 3.21 µM |
| Fc1ccc(C(c2ccc(F)cc2)N2CCN(C/C=C/c3ccccc3)CC2)cc1 | 9.08 µM |

| SMILES | IC50 |
| --- | --- |
| O=C(Nc1ccc(C(F)(F)F)cc1Cl)c1ccc(Cn2cc(Br)cn2)o1 | 9.95 µM |
| COc1ccccc1-c1cc(C(=O)NCc2ccc(F)cc2)no1 | 9.85 µM |
| CCCc1[nH]nc2c1C(c1ccc(OC)c(CSC3=NCCS3)c1)C(C#N)=C(N)O2 (configuration not stated) | 69.6 µM |
| CCCCCn1c(N2CCC(Cc3ccccc3)CC2)nc2c1c(=O)[nH]c(=O)n2C | 6.18 µM |
| COc1cc(NS(=O)(=O)c2ccc(NC(=O)COc3ccccc3Cl)cc2)nc(OC)n1 | 24.6 µM |
| CN(Cc1ccccc1)C(=O)CSc1nc2ccccc2c(=O)n1Cc1ccco1 | 10.7 µM |
| Cc1ccc(-c2nnc(SCC(=O)N3CC(C)CC(C)C3)o2)cc1C (configuration not stated) | 12.9 µM |
| Cc1ccc2nc(NC(=O)CNS(=O)(=O)c3ccc(Br)s3)sc2c1 | 47.7 µM |
| CC(C)Cn1c(=O)c(C(=O)Nc2ccncc2)c(O)c2ccccc21 | 3.34 µM |
| Cc1cc(C2N=C(N)Nc3nc4ccccc4n32)c(C)n1-c1ccccc1Cl (configuration not stated) | 6.74 µM |
| O=C(C1CC1)N1CCc2cc(S(=O)(=O)NCCC3=CCCCC3)ccc21 | 17.7 µM |
| CCCSc1oc(-c2ccco2)nc1S(=O)(=O)c1ccccc1 | 9.73 µM |
| Oc1ccc(-c2[nH]ncc2-c2ccc(Cl)cc2)c(O)c1 | 11.1 µM |
| C=CCn1cc(C(=O)NCc2ccco2)c(=O)c2cc(S(=O)(=O)N3CCCCCC3)ccc21 | 16.1 µM |
| Cc1ccc2c(c1)[nH]c1c(N3CCN(Cc4ccccc4)CC3)ncnc12 | 39.1 µM |
| O=C(Nc1nc(-c2ccccc2)ns1)c1cccs1 | 28.4 µM |
| Cc1cccc(OCCn2c(NC(=O)c3ccco3)nc3ccccc32)c1 | 11 µM |
| O=C1c2[nH]nc(-c3ccccc3O)c2C(c2ccccc2)N1Cc1ccco1 (configuration not stated) | 2.45 µM |
| O=S(=O)(Nc1nnc(-c2ccccc2)s1)c1ccc(Cl)cc1 | 3.74 µM |
| CCCC1=C(C(=O)OCC)C(c2cc(Cl)cc(OC)c2OCC(=O)OCC)NC(=O)N1 (configuration not stated) | 24.5 µM |
| N#Cc1c(/N=C/c2ccco2)oc(-c2ccccc2)c1-c1ccccc1 | 6.78 µM |
| Cc1nc2ccc(C(C(F)(F)F)(C(F)(F)F)C(F)(F)F)cc2[nH]1 | 33.4 µM |
| N#CCSc1nc2c(c(C3CC=CCC3)c1C#N)CCC2 (configuration not stated) | 12.9 µM |

| SMILES | IC50 |
| --- | --- |
| CCOC(=O)c1cc2c(ccn2C)n1Cc1ccccc1C | 27.3 µM |
| Cc1ccc2cc(CN(Cc3ccc(F)cc3)Cc3nnnn3C3CCCC3)c(=O)[nH]c2c1 | 12.8 µM |
| O=C(CCn1c(=O)oc2ccccc21)N1CCN(C(c2ccccc2)c2ccccc2)CC1 | 29 µM |
| CCSc1nnc(NC(=O)c2cccc(OCc3c(C)noc3C)c2)s1 | 10.8 µM |
| Cc1cccc(-n2ncc3c(N4CC(C)CC(C)C4)ncnc32)c1 (configuration not stated) | 12.2 µM |
| CCOc1ccc(S(=O)(=O)Nc2cc(Cl)ccc2O)cc1 | 9.22 µM |
| NC1C2CN(c3nc4c(cc3F)c(=O)c(C(=O)O)cn4-c3ccc(F)cc3F)CC12 (configuration not stated) | < 0.2 µM |
| CCCOc1ccc2oc(=O)c3c(c2c1)CCCN3C(=O)CN1CCc2ccccc2C1 | 14.1 µM |
| O=S(=O)(Nc1nc2ccccc2nc1NCc1ccco1)c1ccccc1 | 8.89 µM |
| Cc1cc(C)cc(Nc2cc(=O)n(C3CCCCC3)c(=O)[nH]2)c1 | 2.8 µM |
| CC1=CC(C)(C)N2C(=O)C3(C(C#N)=C(N)Oc4cc(O)ccc43)c3cccc1c32 (configuration not stated) | 4.14 µM |
| O=c1c2c(nc3c(-c4cccc5ccccc45)c[nH]n13)CCC2 | 7 µM |
| CCn1c(SCC(=O)Nc2nc(-c3ccc(C)cc3)cs2)nnc1-c1ccccc1O | 4.11 µM |
| CC(=Nc1ccc(O)cc1)c1sc2ccccc2c1O | 0.89 µM |
| O=S(=O)(Nc1ncnc2sc3c(c12)CCC3)c1ccc(Cl)s1 | 5.93 µM |
| COc1ccc(-c2cc(C(=O)N3CC4(C)CC3CC(C)(C)C4)no2)cc1OC (configuration not stated) | 14.1 µM |
| Clc1ccccc1OCc1nnc(-c2ccccc2Br)o1 | 12.4 µM |
| O=C(CN1CCN(c2nc(-c3ccc(F)cc3)cs2)CC1)NCc1ccc2c(c1)OCO2 | 11.1 µM |
| Cc1nn(-c2ccccc2)c(C)c1C(=O)Nc1nnc(-c2ccco2)o1 | 6.38 µM |
| CCOC(=O)N1CCN(c2nc(-c3ccc(F)cc3)cs2)CC1 | 32.4 µM |
| O=C(Nc1nc2ccccc2n1CCOc1ccc(Cl)cc1)c1ccco1 | 25.2 µM |
| CCc1cc2cc(C(=O)N3CCN(Cc4ccccc4)CC3)sc2s1 | 10.3 µM |
| Cc1cc(NC(=O)Cn2nnc3sc4c(c3c2=O)CCC(C(C)(C)C)C4)no1 (configuration not stated) | 7.77 µM |

| SMILES | IC50 |
| --- | --- |
| Oc1ccccc1-c1nc(NCC2CCCO2)c2ccccc2n1 (configuration not stated) | 90.8 µM |
| Cc1ccc(/C(O)=C2\C(=O)C(=O)N(c3cc(C)on3)C2c2cccc(Br)c2)cc1 (configuration not stated) | 13.8 µM |
| COC(=O)c1cccc(-n2nnnc2SCC(=O)Nc2nc3c(s2)CCCC3)c1 | 15.8 µM |
| CCn1c(C(=O)NCCCc2ccccc2)cc2sccc21 | 8.52 µM |
| Cc1cc(N2CCCCCC2)nc(-c2ccccc2O)n1 | 13.6 µM |
| c1ccc(-c2cccc(-c3ccccn3)n2)nc1 | 19.4 µM |
| C=CCOC(=O)C(C#N)c1nc2ccccc2nc1N1CCCC1 (configuration not stated) | 8.74 µM |
| Clc1ccc(C2=Nn3c(nnc3-c3n[nH]c4c3CCC4)SC2)cc1Cl | 11 µM |
| COC(=O)c1[nH]c2ccc(C)cc2c1NS(=O)(=O)c1ccc(F)c(C)c1 | 1.75 µM |
| CCOC(=O)c1cccc(NC(=O)c2cc3sccc3n2C)c1 | 9.82 µM |
| Cc1ccc(C2C(S(C)(=O)=O)=C(O)C(=O)N2c2ccccc2)cc1 (configuration not stated) (tested in a mixture with another compound) | 4.81 µM |
| CCCCc1cc(O)c(CCCC)c(O)c1 | 10.9 µM |
| CC1CC(C)CN(c2ncnc3c2cnn3Cc2ccc(Cl)cc2)C1 (configuration not stated) | 6.08 µM |
| Clc1ccc(Cn2ncc3c(NCc4ccco4)ncnc32)c(Cl)c1 | 53.4 µM |
| Cc1cc(-c2nnc3n2N=C(c2ccc(-c4ccccc4)cc2)CS3)n[nH]1 | 9.55 µM |
| O=S(=O)(Nc1nc2ccccc2nc1N1CCN(c2ccccn2)CC1)c1ccc(Cl)cc1 | 3.16 µM |
| O=S(=O)(Nc1cc(Cl)ccc1N1CCCCC1)c1cccs1 | 12.5 µM |
| O=S(=O)(NC1CCCC1)c1ccc(S(=O)(=O)N(Cc2cccs2)CC2CCCO2)cc1 (configuration not stated) | 21 µM |
| Cc1ccc(C)c(N2CCN(C(=O)c3cc4sccc4n3C)CC2)c1 | 15.1 µM |
| Cc1nn(-c2nc3ccccc3n2Cc2ccccc2)c2c1C(=O)CC(C)(C)C2 | 8.51 µM |
| CCCc1cc(-c2[nH]ncc2-c2ccc3c(c2)OCCCO3)c(O)cc1O | 5.48 µM |
| c1ccc(-c2nc(N3CCCCCC3)nc(-n3ccnc3)n2)cc1 | 7.72 µM |
| O=S(=O)(N1CCCCC1)n1c(Cc2ccccc2)nc2ccccc21 | 6.89 µM |

| SMILES | IC50 |
| --- | --- |
| O=C1CCCC2=C1C(c1cccs1)n1nc(SCc3ccccc3)nc1N2 (configuration not stated) | 15.8 µM |
| CCCn1c(CNc2ccc(Br)cc2)nc2ccccc21 | 6.22 µM |
| CCc1c(O)nc(SCC(=O)Nc2ccc(C)cc2)n(C2CCCCC2)c1=O | 7.36 µM |
| CCn1c(SCC(=O)OC2CCCCC2)nc2ccccc2c1=O | 11.8 µM |
| Cc1ccc(S(=O)(=O)Cn2nnnc2CN2CCCC3(CCCCC3)C2)cc1 | 11.3 µM |
| CC1CCCCN1c1nc(-c2ccncc2)nc2ccccc12 (configuration not stated) | 12 µM |
| Nc1c(C(=O)NCCc2ccccc2)c2nc3ccccc3nc2n1CCN1CCOCC1 | 12.4 µM |
| O=C(Nc1nc(-c2cc(Cl)sc2Cl)cs1)c1cccs1 | 1.69 µM |
| CCOc1ccccc1NC(=O)c1cc(CC(C)C)oc1C | 21.8 µM |
| COc1ccccc1OCC(=O)N(Cc1nc(-c2ccccc2)no1)C1CCCCC1 | 12.7 µM |
| CC1(C)Cc2c(sc3c2c(=N)n(Cc2ccco2)c(=O)n3Cc2ccc(Cl)cc2)CO1 | 13.3 µM |
| O=C(CSc1ncn(-c2ccccc2)n1)Nc1nc2c(s1)CCCC2 | 16.9 µM |
| CN(c1ccccc1)C(c1ccc(F)cc1)c1nnnn1C1CCCC1 (configuration not stated) | 11.1 µM |
| CCn1c(CNc2cccc(Cl)c2)nnc1SCC(=O)OC1CCCCC1 | 17.8 µM |
| CCOc1ccc(N(CC(=O)Nc2ccc(C)c(C)c2)S(=O)(=O)c2c(C)noc2C)cc1 | 15.5 µM |
| COc1ccc(C(=O)Nn2cnc3scc(-c4cccs4)c3c2=O)c(O)c1 | 3.24 µM |
| CCCCN1C(=O)C2ON(c3ccccc3C)C(c3ccco3)C2C1=O (configuration not stated) | 14.4 µM |
| Clc1ccc(Cl)c(-c2nn3c(COc4ccccc4)nnc3s2)c1 | 0.78 µM |
| Cc1ccc(NC(=O)CN(C)S(=O)(=O)c2cccc3nsnc23)cc1Cl | 17.8 µM |
| CC(C)N(Cc1nc(-c2ccc(Cl)cc2)no1)C(=O)c1cccs1 | 18.9 µM |
